Test system: U2OS
Assay: Multiplex assay against U2OS
Assay type: toxicity, cell-based
Conditions: human
Method in brief: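 Four dyes were applied at seeding to live cells: Hoechst33342, BioTracker Green Microtubule Cytoskeleton Dye, MitoTracker Red and Annexin V Alexa Fluor 680. Imaging after compound addition used a CQ1 microscope at 37°C and 5% CO2. CellPathfinder machine-learning gating then sorted cells into Hoechst high-intensity objects or normal cells, normal cells into healthy, pyknosed or fragmented nuclei, and pyknosed cells into mitotic or apoptotic, with tubulin, mitochondrial-mass and membrane-permeability phenotypes given as per cents of healthy-nucleus cells.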

[1] = 12 h, 1 µM, compound concentration 1 uM, replicate 1
[2] = 12 h, 1 µM, compound concentration 1 uM, replicate 2
[3] = 12 h, 10 µM, compound concentration 10 uM, replicate 1
[4] = 12 h, 10 µM, compound concentration 10 uM, replicate 2
[5] = 24 h, 1 µM, compound concentration 1 uM, replicate 1
[6] = 24 h, 1 µM, compound concentration 1 uM, replicate 2
[7] = 24 h, 10 µM, compound concentration 10 uM, replicate 1
[8] = 24 h, 10 µM, compound concentration 10 uM, replicate 2
[9] = 48 h, 1 µM, compound concentration 1 uM, replicate 1
[10] = 48 h, 1 µM, compound concentration 1 uM, replicate 2
[11] = 48 h, 10 µM, compound concentration 10 uM, replicate 1
[12] = 48 h, 10 µM, compound concentration 10 uM, replicate 2

For `CC(C)NCC(O)COc1ccc(CCOCC2CC2)cc1.Cl` (configuration not stated) [BETAXOLOL HYDROCHLORIDE], the “Population Apoptotic (%)” value [1] was 60%, the “Population Fragmented Nuclei (%)” value [1] was 9% and the “Population Healthy Nuclei (%)” value [1] was 84%. For the same molecule, the “Population Hoechst High Intensity Objects (%)” value [1] was 8%, the “Population Mitochondria Different-Phenotype (%)” value [1] was 14% and the “Population Mitotic Cells (%)” value [1] was 40%. The “Population Normal (%)” value [1] was 92%, the “Population Pyknosed Nuclei (%)” value [1] was 6% and the “Population Tubulin-Different-Phenotype (%)” value [1] was 12%. For the same molecule, the “Total Cell Count” value [1] was 175, the “Population Apoptotic (%)” value [2] was 100% and the “Population Fragmented Nuclei (%)” value [2] was 2%. The “Population Healthy Nuclei (%)” value [2] was 95%, the “Population Hoechst High Intensity Objects (%)” value [2] was 16% and the “Population Membrane Permeable-Phenotype (%)” value [2] was 6%. The “Population Mitochondria Different-Phenotype (%)” value [2] was 2%, the “Population Mitotic Cells (%)” value [2] was 0% and the “Population Normal (%)” value [2] was 83%. The “Population Pyknosed Nuclei (%)” value [2] was 2%, the “Population Tubulin-Different-Phenotype (%)” value [2] was 9% and the “Total Cell Count” value [2] was 55. For the same molecule, the “Population Apoptotic (%)” value [3] was 52%, the “Population Fragmented Nuclei (%)” value [3] was 14% and the “Population Healthy Nuclei (%)” value [3] was 69%. For the same molecule, the “Population Hoechst High Intensity Objects (%)” value [3] was 5%, the “Population Membrane Permeable-Phenotype (%)” value [3] was 2% and the “Population Mitochondria Different-Phenotype (%)” value [3] was 64%. For the same molecule, the “Population Mitotic Cells (%)” value [3] was 47%, the “Population Normal (%)” value [3] was 94% and the “Population Pyknosed Nuclei (%)” value [3] was 16%. For the same molecule, the “Population Tubulin-Different-Phenotype (%)” value [3] was 53%, the “Total Cell Count” value [3] was 124 and the “Population Apoptotic (%)” value [4] was 23%. The “Population Fragmented Nuclei (%)” value [4] was 9%, the “Population Healthy Nuclei (%)” value [4] was 77% and the “Population Hoechst High Intensity Objects (%)” value [4] was 7%. For the same molecule, the “Population Membrane Permeable-Phenotype (%)” value [4] was 5%, the “Population Mitochondria Different-Phenotype (%)” value [4] was 72% and the “Population Mitotic Cells (%)” value [4] was 76%. The “Population Normal (%)” value [4] was 92%, the “Population Pyknosed Nuclei (%)” value [4] was 13% and the “Population Tubulin-Different-Phenotype (%)” value [4] was 49%. The “Total Cell Count” value [4] was 107, the “Population Apoptotic (%)” value [5] was 28% and the “Population Fragmented Nuclei (%)” value [5] was 8%. The “Population Healthy Nuclei (%)” value [5] was 83%, the “Population Membrane Permeable-Phenotype (%)” value [5] was 3% and the “Population Mitochondria Different-Phenotype (%)” value [5] was 10%. The “Population Mitotic Cells (%)” value [5] was 71%, the “Population Pyknosed Nuclei (%)” value [5] was 7% and the “Population Tubulin-Different-Phenotype (%)” value [5] was 8%. The “Total Cell Count” value [5] was 202, the “Population Apoptotic (%)” value [6] was 33% and the “Population Fragmented Nuclei (%)” value [6] was 3%. The “Population Healthy Nuclei (%)” value [6] was 85%, the “Population Hoechst High Intensity Objects (%)” value [6] was 5% and the “Population Membrane Permeable-Phenotype (%)” value [6] was 4%. The “Population Mitochondria Different-Phenotype (%)” value [6] was 6%, the “Population Mitotic Cells (%)” value [6] was 66% and the “Population Normal (%)” value [6] was 94%. For the same molecule, the “Population Pyknosed Nuclei (%)” value [6] was 10%, the “Population Tubulin-Different-Phenotype (%)” value [6] was 2% and the “Total Cell Count” value [6] was 59. For the same molecule, the “Population Apoptotic (%)” value [7] was 57%, the “Population Fragmented Nuclei (%)” value [7] was 13% and the “Population Healthy Nuclei (%)” value [7] was 70%. For the same molecule, the “Population Hoechst High Intensity Objects (%)” value [7] was 6%, the “Population Membrane Permeable-Phenotype (%)” value [7] was 7% and the “Population Mitochondria Different-Phenotype (%)” value [7] was 59%. For the same molecule, the “Population Mitotic Cells (%)” value [7] was 42%, the “Population Normal (%)” value [7] was 93% and the “Population Pyknosed Nuclei (%)” value [7] was 16%. For the same molecule, the “Population Tubulin-Different-Phenotype (%)” value [7] was 31%, the “Total Cell Count” value [7] was 139 and the “Population Apoptotic (%)” value [8] was 40%. For the same molecule, the “Population Fragmented Nuclei (%)” value [8] was 7%, the “Population Healthy Nuclei (%)” value [8] was 78% and the “Population Hoechst High Intensity Objects (%)” value [8] was 5%. The “Population Membrane Permeable-Phenotype (%)” value [8] was 5%, the “Population Mitochondria Different-Phenotype (%)” value [8] was 78% and the “Population Mitotic Cells (%)” value [8] was 60%. The “Population Normal (%)” value [8] was 94%, the “Population Pyknosed Nuclei (%)” value [8] was 15% and the “Population Tubulin-Different-Phenotype (%)” value [8] was 46%. For the same molecule, the “Total Cell Count” value [8] was 106, the “Population Apoptotic (%)” value [9] was 25% and the “Population Fragmented Nuclei (%)” value [9] was 8%. For the same molecule, the “Population Healthy Nuclei (%)” value [9] was 81%, the “Population Membrane Permeable-Phenotype (%)” value [9] was 2% and the “Population Mitochondria Different-Phenotype (%)” value [9] was 7%. The “Population Mitotic Cells (%)” value [9] was 74%, the “Population Pyknosed Nuclei (%)” value [9] was 10% and the “Population Tubulin-Different-Phenotype (%)” value [9] was 6%. For the same molecule, the “Total Cell Count” value [9] was 296, the “Population Apoptotic (%)” value [10] was 50% and the “Population Fragmented Nuclei (%)” value [10] was 9%. The “Population Healthy Nuclei (%)” value [10] was 80%, the “Population Hoechst High Intensity Objects (%)” value [10] was 3% and the “Population Membrane Permeable-Phenotype (%)” value [10] was 5%. For the same molecule, the “Population Mitochondria Different-Phenotype (%)” value [10] was 16%, the “Population Mitotic Cells (%)” value [10] was 50% and the “Population Normal (%)” value [10] was 96%. The “Population Pyknosed Nuclei (%)” value [10] was 9%, the “Population Tubulin-Different-Phenotype (%)” value [10] was 10% and the “Total Cell Count” value [10] was 87. The “Population Apoptotic (%)” value [11] was 52%, the “Population Fragmented Nuclei (%)” value [11] was 19% and the “Population Healthy Nuclei (%)” value [11] was 68%. For the same molecule, the “Population Hoechst High Intensity Objects (%)” value [11] was 4%, the “Population Membrane Permeable-Phenotype (%)” value [11] was 3% and the “Population Mitochondria Different-Phenotype (%)” value [11] was 34%. For the same molecule, the “Population Mitotic Cells (%)” value [11] was 47%, the “Population Normal (%)” value [11] was 95% and the “Population Pyknosed Nuclei (%)” value [11] was 12%. For the same molecule, the “Population Tubulin-Different-Phenotype (%)” value [11] was 21%, the “Total Cell Count” value [11] was 200 and the “Population Apoptotic (%)” value [12] was 54%. The “Population Fragmented Nuclei (%)” value [12] was 9%, the “Population Healthy Nuclei (%)” value [12] was 75% and the “Population Hoechst High Intensity Objects (%)” value [12] was 5%. The “Population Membrane Permeable-Phenotype (%)” value [12] was 9%, the “Population Mitochondria Different-Phenotype (%)” value [12] was 50% and the “Population Mitotic Cells (%)” value [12] was 45%. For the same molecule, the “Population Normal (%)” value [12] was 94%, the “Population Pyknosed Nuclei (%)” value [12] was 15% and the “Population Tubulin-Different-Phenotype (%)” value [12] was 25%. The “Total Cell Count” value [12] was 152.
